Experimental data: ChEMBL document CHEMBL4190353, “Synthesis, structure-activity relationships and preliminary mechanism of action of novel water-soluble 4-quinolone-3-carboxamides as antiproliferative agents” (Eur J Med Chem, 2017)

Assays:
[1] = tested on: RKO; experiment: Cytotoxicity against human RKO cells assessed as reduction in cell viability incubated for 24 hrs by MTT assay; assay type: functional, cell-based
How it was run: (§1)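 Cells were kept in McCoy's 5A with 10% fetal bovine serum, streptomycin and 100 units·mL⁻¹ penicillin at 37 °C under 5% CO₂/95% air. Viability was read by MTT optical density. IC50 is the concentration that lowers optical density by 50% relative to untreated cells. Values are means with SD of at least three independent determinations.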

[2] = tested on: PC-3; experiment: Cytotoxicity against human PC3 cells assessed as reduction in cell viability incubated for 24 hrs by MTT assay; assay type: functional, cell-based; conditions: PC-3, 24 h; how it was run: as §1
[3] = Solubility in water; assay type: physicochemical
[4] = tested on: HEp-2; experiment: Cytotoxicity against human Hep2 cells assessed as reduction in cell viability incubated for 24 hrs by MTT assay; assay type: functional, cell-based; conditions: HEp-2, 24 h; how it was run: as §1
[5] = tested on: MCF7; experiment: Cytotoxicity against human MCF7 cells assessed as reduction in cell viability incubated for 24 hrs by MTT assay; assay type: functional, cell-based; conditions: MCF7, 24 h; how it was run: as §1
[6] = tested on: HCT-8; experiment: Cytotoxicity against human HCT8 cells assessed as reduction in cell viability incubated for 24 hrs by MTT assay; assay type: functional, cell-based; conditions: HCT-8, 24 h; how it was run: as §1
[7] = tested on: HepG2; experiment: Cytotoxicity against human HepG2 cells assessed as reduction in cell viability incubated for 24 hrs by MTT assay; assay type: functional, cell-based; conditions: HepG2, 24 h; how it was run: as §1
[8] = tested on: HeLa; experiment: Cytotoxicity against human HeLa cells assessed as reduction in cell viability incubated for 24 hrs by MTT assay; assay type: functional, cell-based; how it was run: as §1
[9] = tested on: HCT-116; experiment: Cytotoxicity against human HCT116 cells assessed as reduction in cell viability incubated for 24 hrs by MTT assay; assay type: functional, cell-based; conditions: HCT-116, 24 h; how it was run: as §1
[10] = tested on: BGC-823; experiment: Cytotoxicity against human BGC823 cells assessed as reduction in cell viability incubated for 24 hrs by MTT assay; assay type: functional, cell-based; conditions: BGC-823, 24 h; how it was run: as §1

Row | solubility [3] [µg/mL] | Compound | IC50 [1] [µM] | IC50 [2] [µM] | IC50 [4] [µM] | IC50 [5] [µM] | IC50 [6] [µM] | IC50 [7] [µM] | IC50 [8] [µM] | IC50 [9] [µM] | IC50 [10] [µM]
1 | > 10000 | C=CCn1cc(C(=O)NCCCN(CC)CC)c(=O)c2ccc(Cl)cc21.Cl | 16.3 | 14.1 | 14.5 | 35.5 | 30 | 12.6 | 19.1 | 18.7 | 15.1
2 | > 10000 | CCN(CC)CCNC(=O)c1cn(CC)c2cc(Cl)ccc2c1=O.Cl | 23.4 | 15.9 | 42.3 | 25.1 | 25.1 | 9.52 | 13.8 | 19.8 | 12.3
3 | > 10000 | CCN(CC)CCCNC(=O)c1c[nH]c2cc(Cl)ccc2c1=O.Cl | 25.2 | 39.8 | 25.1 | 22.4 | 28.8 | 28.2 | 22.4 | 23.3 | 23.4
4 |  | CCCCn1cc(C(=O)OCC)c(=O)c2ccc(Cl)cc21 | 45.2 | 41.7 | 35.5 | > 50 | > 50 | 28.3 | > 50 | 39.8 | 43.6
5 | > 10000 | CCN(CC)CCCNC(=O)c1c[nH]c2cc(Br)ccc2c1=O.Cl | 38.7 | > 50 | 44.7 | 21.1 | > 50 | 45.7 | > 50 | 44.3 | 44.7
6 |  | CCOC(=O)c1cn(CC)c2cc(Cl)ccc2c1=O | > 50 | > 50 | > 50 | > 50 | > 50 | 47.9 | > 50 | > 50 | 40.7
7 |  | CCOC(=O)c1cn(Cc2ccccc2)c2cc(Cl)ccc2c1=O | 16.3 | 27.9 | 19.1 | 15.8 | 27.4 | 22.4 | 16.2 | 21.3 | 13.8
8 | > 10000 | CCN(CC)CCCNC(=O)c1cn(C)c2cc(Cl)ccc2c1=O.Cl | 11.2 | 15.8 | 4.51 | 10 | 22.4 | 8.72 | 9.5 | 9.85 | 17.8
9 |  | Oc1ccnc2cc(Cl)ccc12 | > 50 | > 50 | > 50 | > 50 | > 50 | > 50 | > 50 | > 50 | > 50
10 | > 10000 | C=CCn1cc(C(=O)NCCN(CC)CC)c(=O)c2ccc(Cl)cc21.Cl | 30.1 | 44.5 | 24 | 47.9 | 30.2 | 19.1 | 38.9 | 35.6 | 12
11 | > 10000 | CCN(CC)CCCNC(=O)c1c[nH]c2cc(OC)ccc2c1=O.Cl | 42.5 | > 50 | 40.8 | 34.7 | 44.6 | 47.9 | 39.8 | 38.9 | 40.8
12 |  | CCOC(=O)c1cn(C)c2cc(Cl)ccc2c1=O | > 50 | > 50 | 25 | > 50 | > 50 | 38 | > 50 | > 50 | 30.2
13 |  | CCOC(=O)c1cn(CCCc2ccccc2)c2cc(Cl)ccc2c1=O | 9.86 | 16.1 | 7.63 | 14.1 | 17 | 15.1 | 14.8 | 10.8 | 18.6
14 | > 10000 | CCN(CC)CCCNC(=O)c1cn(CC)c2cc(Cl)ccc2c1=O.Cl | 10.2 | 12.6 | 9.82 | 14.1 | 16.9 | 10.5 | 15.1 | 8.78 | 11.7
15 |  | C=CCn1cc(C(=O)OCC)c(=O)c2ccc(Cl)cc21 | 48 | > 50 | > 50 | 49.8 | 45.2 | 43.8 | > 50 | > 50 | > 50
16 | > 10000 | CCN(CC)CCCNC(=O)c1c[nH]c2cc(F)ccc2c1=O.Cl | 29.8 | > 50 | 45.1 | 36.8 | 48.5 | > 50 | 39.4 | 38.6 | 46.3
17 | > 10000 | CCN(CC)CCNC(=O)c1cn(C)c2cc(Cl)ccc2c1=O.Cl | 24.6 | 31.6 | 17.8 | 22.4 | 32.6 | 10.2 | 28.9 | 15.6 | 27.6

Row | Compound | solubility [3] [µg/mL] | IC50 [1] [µM] | IC50 [2] [µM] | IC50 [4] [µM] | IC50 [5] [µM] | IC50 [6] [µM] | IC50 [7] [µM] | IC50 [8] [µM] | IC50 [9] [µM] | IC50 [10] [µM]
18 | CCCCn1cc(C(=O)NCCN(CC)CC)c(=O)c2ccc(Cl)cc21.Cl | > 10000 | 16.8 | 44.6 | 22.6 | 35.5 | 46.8 | 6.92 | 21.6 | 21 | 7.11
19 | CCCCn1cc(C(=O)NCCCN(CC)CC)c(=O)c2ccc(Cl)cc21.Cl | > 10000 | 9.65 | 8.31 | 11.2 | 12.3 | 28.8 | 5.63 | 15.4 | 7.84 | 9.12
20 | CCN(CC)CCNC(=O)c1cn(Cc2ccccc2)c2cc(Cl)ccc2c1=O.Cl | > 10000 | 14.3 | 9.5 | 7.02 | 15.8 | 23.1 | 4.32 | 5.83 | 11.2 | 10.2
21 | CCN(CC)CCCNC(=O)c1cn(Cc2ccccc2)c2cc(Cl)ccc2c1=O.Cl | > 10000 | 7.89 | 10.2 | 4.51 | 4.54 | 19.5 | 4.43 | 4.9 | 8.65 | 5.21
